Experiments:
[1] = biological target: T1, Prostaglandin E2 receptor EP1 subtype (Homo sapiens, UniProt P34995); assay: Affinity at human Prostanoid EP1 receptor in the human embryonic kidney (HEK) 293 cell line.; assay type: cell-based, HEK293
T1 sequence (P34995 whole entry): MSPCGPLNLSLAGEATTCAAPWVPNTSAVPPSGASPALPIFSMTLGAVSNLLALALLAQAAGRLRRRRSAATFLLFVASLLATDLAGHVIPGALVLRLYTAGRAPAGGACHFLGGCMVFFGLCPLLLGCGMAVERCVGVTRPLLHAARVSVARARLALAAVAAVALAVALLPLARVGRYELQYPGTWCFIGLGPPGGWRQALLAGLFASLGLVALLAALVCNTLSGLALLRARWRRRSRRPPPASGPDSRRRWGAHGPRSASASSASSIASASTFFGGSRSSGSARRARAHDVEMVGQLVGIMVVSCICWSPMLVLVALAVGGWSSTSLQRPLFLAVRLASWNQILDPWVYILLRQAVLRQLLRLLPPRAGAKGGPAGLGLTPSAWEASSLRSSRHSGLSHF

[2] = biological target: Prostaglandin E2 receptor EP4 subtype (Homo sapiens, UniProt P35408); assay: Affinity at human Prostanoid EP4 receptor in the human embryonic kidney (HEK) 293 cell line.; assay type: cell-based, HEK293
[3] = biological target: T2, Prostaglandin E2 receptor EP3 subtype (Homo sapiens, UniProt P43115); assay: Affinity at human Prostanoid EP3 receptor in the human embryonic kidney (HEK) 293 cell line.; assay type: cell-based, HEK293
T2 sequence (P43115 whole entry): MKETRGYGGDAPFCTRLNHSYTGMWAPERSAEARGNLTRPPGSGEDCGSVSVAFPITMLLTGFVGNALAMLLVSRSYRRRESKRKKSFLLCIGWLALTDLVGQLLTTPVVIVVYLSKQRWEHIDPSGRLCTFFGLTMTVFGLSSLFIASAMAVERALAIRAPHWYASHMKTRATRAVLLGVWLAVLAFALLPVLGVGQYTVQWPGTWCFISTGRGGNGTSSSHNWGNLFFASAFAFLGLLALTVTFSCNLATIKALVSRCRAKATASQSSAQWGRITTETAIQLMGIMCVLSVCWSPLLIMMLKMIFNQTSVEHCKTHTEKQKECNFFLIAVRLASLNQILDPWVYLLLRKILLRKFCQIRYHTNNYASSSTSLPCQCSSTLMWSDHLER

[4] = biological target: Prostaglandin E2 receptor EP2 subtype (Homo sapiens, UniProt P43116); assay: Affinity at human Prostanoid EP2 receptor in the human embryonic kidney (HEK) 293 cell line.; assay type: cell-based, HEK293
[5] = biological target: Prostaglandin F2-alpha receptor (Homo sapiens, UniProt P43088); assay: Ability to inhibit the binding of human FP receptor to PGD-2
[6] = biological target: Prostaglandin D2 receptor DP (human) (UniProt Q13258); assay: Ability to inhibit the binding of human DP receptor to PGD-2
Thromboxane A2 receptor = biological target: T3, Thromboxane A2 receptor (Homo sapiens, UniProt P21731); assay: Ability to inhibit the binding of human Thromboxane A2 receptor to TXA2
T3 sequence (P21731 whole entry): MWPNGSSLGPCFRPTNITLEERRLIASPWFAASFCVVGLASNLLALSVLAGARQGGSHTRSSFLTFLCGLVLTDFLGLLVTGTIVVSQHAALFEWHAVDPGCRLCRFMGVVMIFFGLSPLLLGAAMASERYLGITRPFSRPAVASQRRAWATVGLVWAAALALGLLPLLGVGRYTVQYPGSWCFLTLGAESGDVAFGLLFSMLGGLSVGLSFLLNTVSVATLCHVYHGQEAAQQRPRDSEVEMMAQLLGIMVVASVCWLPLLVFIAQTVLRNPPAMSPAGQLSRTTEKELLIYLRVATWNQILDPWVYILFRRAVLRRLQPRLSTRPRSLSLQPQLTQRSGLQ

[7] = biological target: T4, Prostaglandin E2 receptor EP3 subtype (Homo sapiens) (UniProt P43115); assay: Ability to inhibit the binding of human Prostanoid EP3 receptor to PGE-2 using EP3 functional assay
T4 sequence (whole entry): T2 sequence (P43115 whole entry)
Outline: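 HEL 92.1.7 human erythroleukemia cells, which endogenously express EP3, at 2×10⁵ cells per incubation in HBSS with RO-20174 and forskolin. Antagonist (0–3×10⁻⁶ M, 0.5% DMSO final) preincubated 10 min at 37 °C. Sulprostone (0–3×10⁻⁵ M) was then added as agonist for 10 min at 37 °C. The reaction was stopped by 3 min boiling, and cAMP was read by SPA.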

Prostacyclin receptor = Prostacyclin receptor (Homo sapiens, UniProt P43119); assay: Ability to inhibit the binding of human IP receptor to Prostaglandin I2 receptor
Sequence of Prostacyclin receptor (P43119 whole entry): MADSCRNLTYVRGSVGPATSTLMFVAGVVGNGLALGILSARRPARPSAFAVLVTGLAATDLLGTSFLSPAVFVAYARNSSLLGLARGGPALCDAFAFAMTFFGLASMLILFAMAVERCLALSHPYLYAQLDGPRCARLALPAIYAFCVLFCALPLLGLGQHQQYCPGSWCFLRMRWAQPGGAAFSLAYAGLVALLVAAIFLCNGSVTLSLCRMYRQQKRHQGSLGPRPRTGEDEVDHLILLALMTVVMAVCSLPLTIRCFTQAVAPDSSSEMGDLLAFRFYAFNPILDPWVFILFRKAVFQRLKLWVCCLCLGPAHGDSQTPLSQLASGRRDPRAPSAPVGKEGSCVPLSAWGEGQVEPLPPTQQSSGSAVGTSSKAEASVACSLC

Sequence of Prostaglandin E2 receptor EP4 subtype (P35408 whole entry): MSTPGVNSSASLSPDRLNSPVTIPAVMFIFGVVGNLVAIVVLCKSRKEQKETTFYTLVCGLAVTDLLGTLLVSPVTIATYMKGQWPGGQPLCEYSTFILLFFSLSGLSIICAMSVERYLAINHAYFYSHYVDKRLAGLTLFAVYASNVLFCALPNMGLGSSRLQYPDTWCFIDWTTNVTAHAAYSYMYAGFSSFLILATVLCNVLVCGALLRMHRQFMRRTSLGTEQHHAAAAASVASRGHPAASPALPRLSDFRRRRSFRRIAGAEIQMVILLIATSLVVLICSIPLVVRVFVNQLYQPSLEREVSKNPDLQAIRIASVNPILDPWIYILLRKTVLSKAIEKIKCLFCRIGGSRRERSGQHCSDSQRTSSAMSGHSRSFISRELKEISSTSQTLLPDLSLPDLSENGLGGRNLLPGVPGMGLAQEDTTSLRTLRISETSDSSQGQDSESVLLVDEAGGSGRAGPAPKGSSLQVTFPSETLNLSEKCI
Sequence of Prostaglandin E2 receptor EP2 subtype (P43116 whole entry): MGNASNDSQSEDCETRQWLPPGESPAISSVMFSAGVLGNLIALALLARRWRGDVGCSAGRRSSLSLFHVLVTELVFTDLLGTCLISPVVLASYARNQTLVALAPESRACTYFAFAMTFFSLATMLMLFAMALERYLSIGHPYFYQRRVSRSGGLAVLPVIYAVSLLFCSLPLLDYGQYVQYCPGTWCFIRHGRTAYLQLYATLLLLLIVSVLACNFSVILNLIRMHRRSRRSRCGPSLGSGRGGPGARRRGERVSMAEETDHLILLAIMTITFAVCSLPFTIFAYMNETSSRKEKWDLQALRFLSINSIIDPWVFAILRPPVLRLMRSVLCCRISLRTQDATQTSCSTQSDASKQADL
Sequence of Prostaglandin D2 receptor DP (human) (Q13258 whole entry, looked up): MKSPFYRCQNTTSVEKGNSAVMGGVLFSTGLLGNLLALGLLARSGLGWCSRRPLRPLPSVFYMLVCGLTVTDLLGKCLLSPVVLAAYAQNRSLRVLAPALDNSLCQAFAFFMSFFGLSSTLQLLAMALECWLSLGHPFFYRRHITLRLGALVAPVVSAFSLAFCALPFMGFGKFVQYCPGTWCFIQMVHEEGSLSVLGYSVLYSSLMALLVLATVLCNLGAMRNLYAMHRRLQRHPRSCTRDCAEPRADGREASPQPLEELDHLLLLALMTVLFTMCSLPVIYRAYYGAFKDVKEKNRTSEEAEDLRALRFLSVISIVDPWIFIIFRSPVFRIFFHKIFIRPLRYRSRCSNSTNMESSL
Sequence of Prostaglandin F2-alpha receptor (P43088 whole entry): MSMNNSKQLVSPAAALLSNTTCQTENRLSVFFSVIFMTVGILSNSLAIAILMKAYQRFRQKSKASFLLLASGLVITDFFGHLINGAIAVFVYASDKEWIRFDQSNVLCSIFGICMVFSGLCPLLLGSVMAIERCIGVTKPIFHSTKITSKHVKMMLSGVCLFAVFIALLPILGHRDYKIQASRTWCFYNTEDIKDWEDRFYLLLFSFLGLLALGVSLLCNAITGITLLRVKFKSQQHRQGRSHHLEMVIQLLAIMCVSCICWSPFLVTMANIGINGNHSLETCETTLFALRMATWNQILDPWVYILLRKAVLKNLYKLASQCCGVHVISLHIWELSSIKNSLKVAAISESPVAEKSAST

CC(CC(=O)O)c1ccccc1-c1csc(-c2ccccc2OCc2ccccc2)c1 (configuration not stated)
Ki [1]: 35 µM | Ki [2]: 1.1 µM | Ki [3]: 0.035 µM | Ki [4]: 4.6 µM

O=C(/C=C/c1ccccc1-c1ccc(Cl)c(Cl)c1)NS(=O)(=O)c1cccs1
Ki [1]: 8.1 µM | Ki [4]: 10 µM

O=C(O)/C=C/c1ccccc1-c1ccc(Cl)c(Cl)c1
Ki [1]: 10 µM | Ki [2]: > 10 µM | Ki [3]: 1.6 µM | Ki [4]: 7.5 µM

Cc1cccc(/C=C/Cc2ccccc2/C=C/C(=O)O)c1OCc1ccccc1
Ki [1]: 12 µM | Ki [2]: 1.9 µM | Ki [3]: 0.007 µM | Ki [4]: 8.1 µM

O=C(O)C1CC1c1ccccc1-c1csc(-c2ccccc2OCc2ccccc2)c1 (configuration not stated)
Ki [5]: 22 µM | Ki [1]: 48 µM | Ki [6]: 0.12 µM | Ki [2]: 0.3 µM | Ki (Thromboxane A2 receptor): 0.4 µM | Kb [7]: 0.0058 µM | Ki [3]: 0.003 µM | Ki [4]: 2.3 µM | Ki (Prostacyclin receptor): 0.71 µM

CC(Cc1ccccc1-c1csc(-c2ccccc2OCc2ccccc2)c1)C(=O)O (configuration not stated)
Ki [1]: 13 µM | Ki [2]: 0.98 µM | Ki [3]: 0.46 µM | Ki [4]: 5.5 µM

O=C(O)CCc1ccccc1-c1csc(-c2ccccc2OCc2ccccc2)c1
Ki [1]: 17.8 µM | Ki [2]: 0.65 µM | Ki [3]: 0.023 µM | Ki [4]: 2.5 µM

O=C(O)CCc1ccccc1-c1cccc(-c2ccc(OCc3ccccc3)cc2)c1
Ki [1]: > 97 µM | Ki [2]: 21 µM | Ki [3]: 1.5 µM | Ki [4]: > 97 µM

O=C(O)CCc1ccccc1-c1cc(-c2ccccc2OCc2ccccc2)cs1
Ki [1]: 17.5 µM | Ki [2]: 0.76 µM | Ki [3]: 0.027 µM | Ki [4]: 2.9 µM

O=C(O)/C=C/c1ccccc1-c1cccc(-c2ccccc2OCc2ccccc2)c1
Ki [1]: 72 µM | Ki [2]: 1.7 µM | Ki [3]: 0.084 µM | Ki [4]: 0.83 µM

O=C(O)Cc1ccccc1-c1cccc(-c2ccccc2OCc2ccccc2)c1
Ki [1]: 9.3 µM | Ki [2]: 1.1 µM | Ki [3]: 1.7 µM | Ki [4]: 3.6 µM

O=C(O)CNc1ccccc1-c1csc(-c2ccccc2OCc2ccccc2)c1
Ki [1]: 85 µM | Ki [2]: 0.46 µM | Ki [3]: 0.052 µM | Ki [4]: 2.5 µM

O=C(CCc1ccccc1-c1cccc(-c2ccccc2OCc2ccccc2)c1)NS(=O)(=O)c1cccs1
Ki [1]: 2.6 µM | Ki [2]: 1.7 µM | Ki [3]: 0.016 µM | Ki [4]: 1.6 µM

O=C(O)CCc1ccccc1-c1cccc(-c2ccccc2OCc2c(Cl)cccc2Cl)c1
Ki [1]: 1.1 µM | Ki [2]: 1.1 µM | Ki [3]: 0.021 µM | Ki [4]: 4.6 µM

CC(Cc1ccccc1-c1cccc(-c2ccccc2OCc2ccccc2)c1)C(=O)O (configuration not stated)
Ki [1]: 8.3 µM | Ki [2]: 1.2 µM | Ki [3]: 0.82 µM | Ki [4]: 3.6 µM

O=C(O)CCCc1ccccc1-c1cccc(-c2ccccc2OCc2ccccc2)c1
Ki [1]: 11.9 µM | Ki [2]: 2 µM | Ki [3]: 0.59 µM | Ki [4]: 3.5 µM

O=C(O)CCc1ccccc1-c1cccc(-c2ccccc2COc2ccccc2)c1
Ki [1]: 9.5 µM | Ki [2]: 1 µM | Ki [3]: 0.089 µM | Ki [4]: 2.9 µM

O=C(O)CCc1ccccc1-c1ccc(-c2ccccc2OCc2ccccc2)s1
Ki [1]: 27 µM | Ki [2]: 1.1 µM | Ki [3]: 0.52 µM | Ki [4]: 4.1 µM

O=C(O)CCc1ccccc1-c1cccc(-c2ccccc2OCc2ccccc2)c1
Ki [1]: 8.3 µM | Ki [2]: 1.8 µM | Ki [3]: 0.055 µM | Ki [4]: 3.7 µM

O=C(O)CCc1ccccc1-c1cccc(-c2ccccc2)c1
Ki [1]: 34 µM | Ki [2]: 6 µM | Ki [3]: 0.75 µM | Ki [4]: 8.1 µM

O=C(O)c1ccc(CCCc2ccccc2OCc2ccccc2)cc1
Ki [1]: 0.23 µM | Ki [2]: 0.44 µM | Ki [3]: 2.3 µM | Ki [4]: 0.15 µM

From ChEMBL document CHEMBL1136332, “Structure-activity relationship of triaryl propionic acid analogues on the human EP3 prostanoid receptor” (Bioorg Med Chem Lett, 2003)
